Source: ChEMBL document CHEMBL1124172 (J Med Chem, 1988)
In brackets after ≈: the same amount, converted by molar mass.

Columns and labels:
A204 = assay: In vitro cytotoxicity against human A204 Rhabdomyosarcoma cell line; assay type: functional, cell-based
Method in brief: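 A204 human rhabdomyosarcoma soft-agarose colony assay. 10^4 trypsin/EDTA-dissociated cells in 0.3% agarose over a 0.5% agarose base, in DMEM with 10% FCS, at 37 °C and 5% CO2. Compound was applied in an upper medium layer on day 1 for 24 h, then washed out. Colonies >60 µm were counted after 7–9 days by tetrazolium stain and image analysis. Quadruplicates with vehicle controls, at least four concentrations up to 100 or 1000 µg/mL. IC50 from a monoexponential least-squares fit over at least three preparations, mean ± SE.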

Mus musculus [1] = assay: In vivo antitumor activity against P388 Lymphocytic Leukemia measured as Survivors on day 5 at 400 mg/kg, w.r.t. compound 6; 4/4; assay type: functional
Mus musculus [2] = assay: In vivo antitumor activity against P388 Lymphocytic Leukemia measured as Survivors on day 5 at 200 mg/kg, w.r.t. compound 6; 4/4; assay type: functional
Mus musculus [3] = assay: In vivo antitumor activity against P388 Lymphocytic Leukemia measured as Survivors on day 5 at 800 mg/kg, w.r.t. compound 6; 4/4; assay type: functional
Mus musculus [4] = assay: In vivo antitumor activity against P388 Lymphocytic Leukemia in mice at 800 mg/kg expressed as T/C value w.r.t. compound 6; assay type: functional
Mus musculus [5] = assay: In vivo antitumor activity against P388 Lymphocytic Leukemia in mice at 400 mg/kg expressed as T/C value w.r.t. compound 6; assay type: functional
Mus musculus [6] = assay: In vivo antitumor activity against P388 Lymphocytic Leukemia in mice at 200 mg/kg expressed as T/C value w.r.t. compound 6; assay type: functional
Mus musculus [7] = assay: In vivo antitumor activity against P388 Lymphocytic Leukemia measured as Survivors on day 5 at 400 mg/kg, w.r.t. compound 6; 6/6; assay type: functional
Mus musculus [8] = assay: In vivo antitumor activity against P388 Lymphocytic Leukemia measured as Survivors on day 5 at 100 mg/kg, w.r.t. compound 6; 6/6; assay type: functional
Mus musculus [9] = assay: In vivo antitumor activity against P388 Lymphocytic Leukemia measured as Survivors on day 5 at 800 mg/kg, w.r.t. compound 6; 6/6; assay type: functional
Mus musculus [10] = assay: In vivo antitumor activity against P388 Lymphocytic Leukemia in mice at 100 mg/kg expressed as T/C value w.r.t. compound 6; assay type: functional
Mus musculus [11] = assay: In vivo antitumor activity against P388 Lymphocytic Leukemia measured as Survivors on day 5 at 200 mg/kg, w.r.t. compound 6; 5/6; assay type: functional
Mus musculus [12] = assay: In vivo antitumor activity against P388 Lymphocytic Leukemia in mice at 7.75 mg/kg expressed as T/C value; assay type: functional
Mus musculus [13] = assay: In vivo antitumor activity against P388 Lymphocytic Leukemia in mice at 15.5 mg/kg expressed as T/C value; assay type: functional
Mus musculus [14] = assay: In vivo antitumor activity against P388 Lymphocytic Leukemia measured as Survivors on day 5 at 7.75 mg/kg; 6/6; assay type: functional
Mus musculus [15] = assay: In vivo antitumor activity against P388 Lymphocytic Leukemia in mice at 62 mg/kg expressed as T/C value; assay type: functional
Mus musculus [16] = assay: In vivo antitumor activity against P388 Lymphocytic Leukemia measured as Survivors on day 5 at 31 mg/kg; 6/6; assay type: functional
Mus musculus [17] = assay: In vivo antitumor activity against P388 Lymphocytic Leukemia in mice at 31 mg/kg expressed as T/C value; assay type: functional
Mus musculus [18] = assay: In vivo antitumor activity against P388 Lymphocytic Leukemia measured as Survivors on day 5 at 15.5 mg/kg; 5/6; assay type: functional
Mus musculus [19] = assay: In vivo antitumor activity against P388 Lymphocytic Leukemia measured as survivors on day 5 at 62 mg/kg; 6/6; assay type: functional

CC(C)[C@](O)(C(=O)OCC1=CC[N+]2([O-])CC[C@@H](O)[C@@H]12)[C@H](C)O (some centres undefined) [INDICINE N-OXIDE]
IC50 (A204): 125 µg/mL (≈ 396 µM)

C[C@H]1C(=O)O[C@@H]2CC[N+]3([O-])CC=C(COC(=O)[C@](C)(O)[C@]1(C)O)[C@H]23 (some centres undefined) [MONOCROTALINE N-OXIDE]
IC50 (A204): 721 µg/mL (≈ 2110 µM)

CC(C)C(O)(C(=O)OC1CCN2CCC(CO)C12)C(C)O (centres undefined)
Survivors (Mus musculus [1]): 4 | Survivors (Mus musculus [2]): 4 | Survivors (Mus musculus [3]): 4 | T/C (Mus musculus [4]): 180% | T/C (Mus musculus [5]): 123% | T/C (Mus musculus [6]): 126%

CC(C)C(O)(C(=O)OCC1CCN2CC[C@@H](O)[C@@H]12)C(C)O.CC(C)C(O)(C(=O)OCC1CC[N+]2([O-])CC[C@@H](O)[C@@H]12)C(C)O (some centres undefined)
Survivors (Mus musculus [7]): 6 | Survivors (Mus musculus [8]): 6 | T/C (Mus musculus [4]): 146% | Survivors (Mus musculus [9]): 6 | T/C (Mus musculus [10]): 101% | Survivors (Mus musculus [11]): 5 | T/C (Mus musculus [5]): 120% | T/C (Mus musculus [6]): 118%

CCC(O)(C(=O)OCC1=CC[N+]2([O-])CC[C@H](OC(=O)[C@](O)(CC)c3ccccc3)[C@@H]12)c1ccccc1 (some centres undefined)
T/C (Mus musculus [12]): 106% | T/C (Mus musculus [13]): 100% | Survivors (Mus musculus [14]): 6 | T/C (Mus musculus [15]): 127% | Survivors (Mus musculus [16]): 6 | T/C (Mus musculus [17]): 109% | Survivors (Mus musculus [18]): 5 | Survivors (Mus musculus [19]): 6
